Source: publication PMC7654701 (Chemical communications (Cambridge, England), 2020)

Key:
class I HDACs = conditions: cited from earlier work
HDAC3 = HDAC3 (Homo sapiens, UniProt O15379); experiment: Western blot analysis of HDAC3 degradation in breast cancer cells; format: cell-based
Method in brief: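 MDA-MB-468 cells were treated with test compound for 14 h, and HDAC3 was assessed by western blot with band intensity normalized to α-tubulin. For the mechanism arm, cells were pretreated for 1 h with 1 μM MG132 or 10 μM VHL032 before 125 nM compound. A time course used 125 nM. For washout, cells got 125 nM for 14 h, then drug-free medium for additional time.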

HDACs = experiment: HDAC-Glo I/II Assays; format: biochemical; conditions: Table S1
HDAC1 = HDAC1 (Homo sapiens, UniProt Q13547); experiment: Western blot analysis of HDAC1 protein level in breast cancer cells; format: cell-based; conditions: MDA-MB-468 cells, 14 h treatment
HDAC1, sequence (Q13547 whole entry, canonical isoform): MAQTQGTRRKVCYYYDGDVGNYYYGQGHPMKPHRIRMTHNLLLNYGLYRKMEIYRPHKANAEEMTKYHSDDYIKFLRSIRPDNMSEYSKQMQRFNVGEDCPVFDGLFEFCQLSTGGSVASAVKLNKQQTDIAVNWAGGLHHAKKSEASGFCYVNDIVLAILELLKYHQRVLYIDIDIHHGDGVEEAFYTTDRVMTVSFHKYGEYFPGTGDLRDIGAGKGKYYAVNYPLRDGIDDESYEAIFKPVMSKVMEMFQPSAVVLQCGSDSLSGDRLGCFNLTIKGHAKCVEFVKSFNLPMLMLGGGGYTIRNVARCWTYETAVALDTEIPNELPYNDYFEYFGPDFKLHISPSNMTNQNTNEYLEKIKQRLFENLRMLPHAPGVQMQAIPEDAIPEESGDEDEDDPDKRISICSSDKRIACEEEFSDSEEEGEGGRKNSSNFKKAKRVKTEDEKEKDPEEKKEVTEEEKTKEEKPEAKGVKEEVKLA
Method in brief: (§1)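 MDA-MB-468 cells were treated with test compound for 14 h, then the HDAC isoform protein level was assessed by western blot.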

[1] = test system: histone acetylation at H3K27 and H4K5; experiment: Western blot analysis of histone acetylation; format: cell-based
HDAC6 = target: T1, HDAC6 (Homo sapiens, UniProt Q9UBN7); experiment: Western blot analysis of HDAC6 protein level in MDA-MB-468 cells; format: cell-based; conditions: 14 h treatment
T1 sequence (Q9UBN7 1-1215): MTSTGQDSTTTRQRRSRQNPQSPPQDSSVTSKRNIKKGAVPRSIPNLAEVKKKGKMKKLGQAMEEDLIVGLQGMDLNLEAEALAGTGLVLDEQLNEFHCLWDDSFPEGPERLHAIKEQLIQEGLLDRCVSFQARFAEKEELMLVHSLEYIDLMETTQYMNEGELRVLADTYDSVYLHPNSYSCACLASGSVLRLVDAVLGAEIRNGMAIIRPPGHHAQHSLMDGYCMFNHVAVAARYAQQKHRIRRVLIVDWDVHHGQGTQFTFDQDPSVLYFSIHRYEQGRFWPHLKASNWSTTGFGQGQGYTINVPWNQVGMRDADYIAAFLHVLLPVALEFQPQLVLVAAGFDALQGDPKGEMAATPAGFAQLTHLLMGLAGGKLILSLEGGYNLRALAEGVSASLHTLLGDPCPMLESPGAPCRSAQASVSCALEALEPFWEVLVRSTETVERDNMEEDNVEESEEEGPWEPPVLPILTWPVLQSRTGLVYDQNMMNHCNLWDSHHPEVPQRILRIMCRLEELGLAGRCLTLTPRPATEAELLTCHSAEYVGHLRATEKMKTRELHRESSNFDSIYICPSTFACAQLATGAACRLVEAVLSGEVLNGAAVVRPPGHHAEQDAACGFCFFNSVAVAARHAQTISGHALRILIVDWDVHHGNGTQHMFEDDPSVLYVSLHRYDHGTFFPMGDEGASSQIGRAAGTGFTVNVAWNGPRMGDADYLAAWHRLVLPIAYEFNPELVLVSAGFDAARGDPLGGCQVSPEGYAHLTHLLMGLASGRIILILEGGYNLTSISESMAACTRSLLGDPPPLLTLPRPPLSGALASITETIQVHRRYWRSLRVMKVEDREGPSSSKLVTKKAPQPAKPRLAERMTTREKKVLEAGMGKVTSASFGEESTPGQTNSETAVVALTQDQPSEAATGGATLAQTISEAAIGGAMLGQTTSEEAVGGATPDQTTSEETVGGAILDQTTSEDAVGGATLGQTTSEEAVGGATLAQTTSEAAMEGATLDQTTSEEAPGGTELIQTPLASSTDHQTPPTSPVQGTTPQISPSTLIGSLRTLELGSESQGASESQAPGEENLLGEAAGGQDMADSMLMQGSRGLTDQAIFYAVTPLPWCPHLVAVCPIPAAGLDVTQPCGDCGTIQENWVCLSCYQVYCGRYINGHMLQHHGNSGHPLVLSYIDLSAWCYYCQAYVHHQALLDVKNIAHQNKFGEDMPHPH
Method in brief: as §1

HCC1143 = experiment: Colony formation assay; format: cell-based; conditions: HCC1143 breast cancer cells
Method in brief: (§2)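 Cells were grown with test compound, and the medium with freshly added compound was replaced every five days until colonies reached suitable size. Colonies were then stained. Four biological replicates.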

Cytotoxicity = format: cell-based; conditions: Fig. S3
BT549 = experiment: Colony formation assay; format: cell-based; conditions: BT549 breast cancer cells
Method in brief: as §2

T47D = experiment: Colony formation assay; format: cell-based; conditions: T47D breast cancer cells
Method in brief: as §2

HDAC2 = HDAC2 (Homo sapiens, UniProt Q92769); experiment: Western blot analysis of HDAC2 protein level in breast cancer cells; format: cell-based; conditions: MDA-MB-468 cells, 14 h treatment
HDAC2, sequence (Q92769 whole entry): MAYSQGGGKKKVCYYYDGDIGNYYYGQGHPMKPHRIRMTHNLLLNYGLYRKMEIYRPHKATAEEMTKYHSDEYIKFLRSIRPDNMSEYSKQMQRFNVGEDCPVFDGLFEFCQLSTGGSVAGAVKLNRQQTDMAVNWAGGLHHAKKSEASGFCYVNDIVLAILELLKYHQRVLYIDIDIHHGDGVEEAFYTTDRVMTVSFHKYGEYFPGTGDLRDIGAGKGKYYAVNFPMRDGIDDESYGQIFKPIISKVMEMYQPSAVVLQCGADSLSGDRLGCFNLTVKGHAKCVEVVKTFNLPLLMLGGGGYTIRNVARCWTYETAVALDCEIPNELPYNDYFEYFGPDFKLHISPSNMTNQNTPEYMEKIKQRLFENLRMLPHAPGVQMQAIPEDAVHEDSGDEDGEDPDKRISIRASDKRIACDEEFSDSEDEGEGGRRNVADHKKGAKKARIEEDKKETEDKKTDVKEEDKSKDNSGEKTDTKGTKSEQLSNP
Method in brief: as §1

MDA-MB-468 cells = experiment: Colony formation assay; format: cell-based; conditions: difference was moderate
Method in brief: as §2

HDAC3, sequence (O15379 whole entry): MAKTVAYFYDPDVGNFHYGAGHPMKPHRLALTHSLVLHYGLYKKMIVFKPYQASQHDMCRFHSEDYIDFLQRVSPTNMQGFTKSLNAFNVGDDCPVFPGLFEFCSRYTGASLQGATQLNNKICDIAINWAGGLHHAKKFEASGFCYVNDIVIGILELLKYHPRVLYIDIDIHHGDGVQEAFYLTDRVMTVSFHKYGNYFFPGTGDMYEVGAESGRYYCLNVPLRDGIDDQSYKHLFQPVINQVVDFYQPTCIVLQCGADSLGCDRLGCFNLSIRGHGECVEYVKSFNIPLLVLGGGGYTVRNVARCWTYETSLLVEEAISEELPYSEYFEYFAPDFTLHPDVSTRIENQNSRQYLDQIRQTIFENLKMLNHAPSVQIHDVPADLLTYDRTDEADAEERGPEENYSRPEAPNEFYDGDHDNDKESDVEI
HDAC3, sequence (Q9Y618 whole entry partner): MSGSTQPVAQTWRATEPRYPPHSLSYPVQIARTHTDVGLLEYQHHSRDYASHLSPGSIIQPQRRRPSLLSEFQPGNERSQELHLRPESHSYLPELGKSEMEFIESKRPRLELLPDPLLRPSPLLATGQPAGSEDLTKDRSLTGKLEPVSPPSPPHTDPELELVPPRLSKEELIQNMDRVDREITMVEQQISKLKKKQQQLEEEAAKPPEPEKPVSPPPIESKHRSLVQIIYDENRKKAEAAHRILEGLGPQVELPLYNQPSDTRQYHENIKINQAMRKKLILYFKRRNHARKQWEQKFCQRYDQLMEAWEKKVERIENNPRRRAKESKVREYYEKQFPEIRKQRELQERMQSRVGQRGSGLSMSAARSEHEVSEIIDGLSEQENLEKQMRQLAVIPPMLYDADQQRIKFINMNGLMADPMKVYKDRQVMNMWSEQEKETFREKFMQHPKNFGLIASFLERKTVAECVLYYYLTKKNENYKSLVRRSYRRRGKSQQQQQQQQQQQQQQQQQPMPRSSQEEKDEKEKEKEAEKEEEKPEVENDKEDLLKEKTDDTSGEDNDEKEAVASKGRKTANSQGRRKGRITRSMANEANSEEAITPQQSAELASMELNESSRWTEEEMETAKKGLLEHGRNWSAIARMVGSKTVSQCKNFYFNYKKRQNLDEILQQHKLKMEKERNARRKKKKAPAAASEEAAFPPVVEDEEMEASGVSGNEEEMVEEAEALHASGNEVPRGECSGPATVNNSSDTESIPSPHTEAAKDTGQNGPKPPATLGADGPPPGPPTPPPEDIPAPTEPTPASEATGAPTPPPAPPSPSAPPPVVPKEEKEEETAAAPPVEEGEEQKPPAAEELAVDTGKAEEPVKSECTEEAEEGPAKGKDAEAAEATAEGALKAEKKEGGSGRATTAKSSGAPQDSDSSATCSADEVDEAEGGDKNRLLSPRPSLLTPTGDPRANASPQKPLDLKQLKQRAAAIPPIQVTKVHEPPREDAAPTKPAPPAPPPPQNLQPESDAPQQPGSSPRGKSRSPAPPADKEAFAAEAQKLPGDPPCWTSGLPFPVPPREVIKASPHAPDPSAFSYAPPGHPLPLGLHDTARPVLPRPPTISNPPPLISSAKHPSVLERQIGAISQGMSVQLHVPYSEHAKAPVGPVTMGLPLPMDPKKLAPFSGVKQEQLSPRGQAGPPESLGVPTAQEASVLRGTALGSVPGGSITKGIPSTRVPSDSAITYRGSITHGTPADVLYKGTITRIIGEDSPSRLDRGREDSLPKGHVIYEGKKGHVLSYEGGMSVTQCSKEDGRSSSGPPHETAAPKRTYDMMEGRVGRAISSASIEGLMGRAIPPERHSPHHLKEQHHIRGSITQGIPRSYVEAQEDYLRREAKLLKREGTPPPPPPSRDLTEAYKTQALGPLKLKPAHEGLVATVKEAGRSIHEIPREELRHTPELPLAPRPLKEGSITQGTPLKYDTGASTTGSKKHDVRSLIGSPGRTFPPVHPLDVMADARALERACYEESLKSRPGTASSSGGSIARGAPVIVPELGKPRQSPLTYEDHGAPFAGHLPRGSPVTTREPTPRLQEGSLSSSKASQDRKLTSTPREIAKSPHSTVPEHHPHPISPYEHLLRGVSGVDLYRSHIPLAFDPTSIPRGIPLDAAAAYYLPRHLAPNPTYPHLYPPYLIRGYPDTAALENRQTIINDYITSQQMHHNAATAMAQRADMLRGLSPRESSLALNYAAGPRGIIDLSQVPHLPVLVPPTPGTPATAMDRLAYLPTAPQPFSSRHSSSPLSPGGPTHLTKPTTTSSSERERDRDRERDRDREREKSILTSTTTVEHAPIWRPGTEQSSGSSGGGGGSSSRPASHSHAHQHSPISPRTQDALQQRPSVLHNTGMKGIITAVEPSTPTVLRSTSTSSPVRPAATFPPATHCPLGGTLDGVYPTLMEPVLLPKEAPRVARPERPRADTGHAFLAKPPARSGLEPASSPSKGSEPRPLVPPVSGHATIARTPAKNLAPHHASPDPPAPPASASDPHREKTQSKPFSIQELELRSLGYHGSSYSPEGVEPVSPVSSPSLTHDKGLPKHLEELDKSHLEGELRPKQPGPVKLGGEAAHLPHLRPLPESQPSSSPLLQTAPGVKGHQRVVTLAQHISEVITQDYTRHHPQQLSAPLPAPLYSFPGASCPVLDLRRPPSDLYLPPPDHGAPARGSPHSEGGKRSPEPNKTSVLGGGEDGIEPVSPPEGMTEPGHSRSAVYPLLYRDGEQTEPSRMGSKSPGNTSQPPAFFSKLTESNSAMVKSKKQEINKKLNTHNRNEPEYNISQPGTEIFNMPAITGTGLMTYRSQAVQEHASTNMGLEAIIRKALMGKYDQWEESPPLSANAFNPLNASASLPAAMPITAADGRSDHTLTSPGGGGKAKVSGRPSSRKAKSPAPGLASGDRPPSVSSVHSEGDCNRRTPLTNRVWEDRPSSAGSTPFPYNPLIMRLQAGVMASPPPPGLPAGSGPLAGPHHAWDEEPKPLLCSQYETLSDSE

## CCCCNNC(=O)c1ccc(-c2ccccc2)cc1 [SR-3558]
Class I HDACs; benzoylhydrazide ZBG
  HDAC isozyme binding preference: preferentially binds to HDAC3
Class I HDACs
  inhibition of class I HDACs: potent and selective inhibitor

## CCCNNC(=O)c1ccc(-c2ccc(NC(=O)CCCCCCC(=O)N[C@H](C(=O)N3C[C@@H](O)C[C@@H]3C(=O)N[C@@H](C)c3ccc(-c4scnc4C)cc3)C(C)(C)C)cc2)cc1 [XZ9002-NC]
HDAC3; MDA-MB-468 cells, Fig. 2B
  HDAC3 degradation: did not induce HDAC3 degradation

## CCCNNC(=O)c1ccc(-c2ccc(NC(=O)CCCCCCC(=O)N[C@H](C(=O)N3C[C@H](O)C[C@H]3C(=O)N[C@@H](C)c3ccc(-c4scnc4C)cc3)C(C)(C)C)cc2)cc1 [XZ9002]
HDACs
  binding of HDAC3 compared with other HDACs: more strongly
HDAC1
  change in protein level of HDAC1: no significant changes
[1]; Fig. 2A and Fig. S2, moderate effects compared to 15 and CRBN-based PROTACs
  histone acetylation: dose-dependently increased
[1]; Fig. S2
  potency to induce histone hyperacetylation compared to 15: less potent
HDAC6
  change in protein level of HDAC6: no significant changes
HDAC3; MDA-MB-468, 125 nM for 14 h then drug-free medium
  time for HDAC3 to rebound to the steady level after washout: more than 12 h
HDAC3; MDA-MB-468, 125 nM, 8 h treatment
  HDAC3 degraded: 70%
HDAC3; MDA-MB-468, 125 nM, time course
  start of HDAC3 degradation: ≤ 2 h
HDAC3; MDA-MB-468, XZ9002 125 nM, MG132 1 μM for 1 h
  HDAC3 degradation after pre-incubation with proteasome inhibitor MG132: blocked
HDAC3; MDA-MB-468, XZ9002 125 nM, VH032 10 μM for 1 h
  HDAC3 degradation after pre-incubation with VHL ligand VH032: blocked
HCC1143
  suppression of clonogenic growth compared to XZ9002-NC: markedly more potent
Cytotoxicity
  potency to induce cytotoxicity compared to 15: less potent
BT549
  suppression of clonogenic growth compared to XZ9002-NC: markedly more potent
T47D
  suppression of clonogenic growth compared to XZ9002-NC: markedly more potent
HDAC2
  change in protein level of HDAC2: no significant changes
MDA-MB-468 cells
  inhibition of clonogenic growth compared to XZ9002-NC: more effective
